Source: ChEMBL document CHEMBL3875171, “[1,2]Oxazolo[5,4-e]isoindoles as promising tubulin polymerization inhibitors” (Eur J Med Chem, 2016)
Calls of active or inactive are those of the source. The rule behind the calls is not given here.

What was measured:
MP8 [1] = test: Inhibition of alpha-tubulin polymerization in human MP8 cells assessed as increase in ratio of soluble to polymerized tubulin fraction at 13 nM after 24 hrs by western blot analysis; type: cell-based
STO [2] = test: Cell cycle arrest in human STO cells assessed as accumulation at G2/M phase at antiproliferative IC50 after 48 to 72 hrs by propidium iodide staining based flow cytometry; type: functional
How it was run: (§1)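 STO or MP8 cells exposed 48 and 72 h to compound at IC50 or IC80 (72-h MTS values), controls 1% DMSO. Adherent plus floating cells fixed in 70% ethanol, stained 30 min at 4°C with propidium iodide 50 µg/mL, RNase, 0.05% NP-40 in PBS. ≥30000 events per flow cytometry sample; Modfit model for G1/S/G2/M percentages; mean of three independent experiments.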

[3] = Cell cycle arrest in human MP8 cells assessed as mitotic cells at antiproliferative IC50 after 72 hrs by fluorescence microscopic analysis relative to control; type: functional
MP8 [4] = test: Cell cycle arrest in human MP8 cells assessed as accumulation at G2/M phase at antiproliferative IC50 after 48 to 72 hrs by propidium iodide staining based flow cytometry; type: functional; how it was run: as §1
STO [5] = test: Inhibition of alpha-tubulin polymerization in human STO cells assessed as increase in ratio of soluble to polymerized tubulin fraction at 2 nM after 24 hrs by western blot analysis; type: cell-based
[6] = Cell cycle arrest in human STO cells assessed as mitotic cells at antiproliferative IC50 after 72 hrs by fluorescence microscopic analysis relative to control; type: functional
[7] = Oral bioavailability in dog; type: ADME, organism-based, Canis lupus familiaris; settings: in vivo
[8] = Oral bioavailability in monkey; type: ADME, organism-based, Macaca mulatta; settings: rhesus monkey, in vivo
[9] = Displacement of [3H]colchicine from tubulin (unknown origin); set-up: species or system Homo sapiens
[10] = Antitumor activity against mouse M5076 cells implanted in mouse assessed as delay in time to develop 1 g tumor volume at 100 mg/kg/day; type: functional
[11] = Antitumor activity against mouse M5076 cells implanted in mouse assessed as increase in mouse life span at 100 mg/kg/day relative to control; type: functional
[12] = Oral bioavailability in rat; type: ADME, organism-based; settings: in vivo
[13] = Toxicity in mouse implanted with mouse M5076 cells; type: organism-based
[14] = Oral bioavailability in mouse; type: ADME, organism-based; settings: in vivo
[15] = Cytotoxicity against human STO cells assessed as growth inhibition after 72 hrs by MTS assay; type: functional, cell-based
How it was run: (§2)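 Log-phase cells seeded at 4500 cells/50 µL and grown 24 h, then exposed 72 h to 0.01-100 µM compound; vehicle controls 0.01% DMSO. MTS read-out at 490 nm, expressed as % of DMSO-treated cells. Eight replicates per condition, at least three independent repeats; IC50 read graphically from dose-response curves.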

[16] = Cytotoxicity against human PC3 cells assessed as growth inhibition after 72 hrs by MTS assay; type: functional, cell-based; settings: PC-3, 72 h; how it was run: as §2
[17] = Cytotoxicity against human MCF7 cells assessed as growth inhibition after 72 hrs by MTS assay; type: functional, cell-based; settings: MCF7, 72 h; how it was run: as §2
[18] = Cytotoxicity against human M14 cells assessed as growth inhibition after 72 hrs by MTS assay; type: functional, cell-based; settings: M14, 72 h; how it was run: as §2
[19] = Cytotoxicity against human MP8 cells assessed as growth inhibition after 72 hrs by MTS assay; type: functional, cell-based; settings: MP8, 72 h; how it was run: as §2
[20] = Cytotoxicity against human MDA-MB-231 cells assessed as growth inhibition after 72 hrs by MTS assay; type: functional, cell-based; settings: MDA-MB-231, 72 h; how it was run: as §2
[21] = Cytotoxicity against human WI38 cells assessed as growth inhibition after 72 hrs by MTS assay; type: toxicity, cell-based, WI-38; how it was run: as §2
[22] = Cytotoxicity against human JR8 cells assessed as growth inhibition after 72 hrs by MTS assay; type: functional, cell-based; settings: JR8, 72 h; how it was run: as §2
[23] = Cytotoxicity against human MCF10A cells assessed as growth inhibition after 72 hrs by MTS assay; type: toxicity, cell-based, MCF-10A; how it was run: as §2
[24] = Cytotoxicity against human DU145 cells assessed as growth inhibition after 72 hrs by MTS assay; type: functional, cell-based; settings: DU-145, 72 h; how it was run: as §2
Mus musculus = test: Toxicity in nude mouse xenografted with human STO cells assessed as body weight loss at 5 mg/kg, ip administered once per seven days for 4 weeks starting from day 10 post cell inoculum; type: organism-based; settings: in vivo, 672 h
How it was run: (§3)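 Female nude mice, 6-8 weeks old; 10^7 exponentially growing STO cells injected s.c. into right flank; eight mice per group. Compound in 10% DMSO/90% saline, 5 mg/kg i.p. q7dx4 from day 10 after inoculum. Tumor diameters measured weekly by caliper, TV = d2×D/2; TVI% = 100 − (mean TV treated/mean TV control × 100). Toxicity scored as body weight loss and lethality.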

MP8 [25] = test: Inhibition of alpha-tubulin polymerization in human MP8 cells assessed as increase in ratio of soluble to polymerized tubulin fraction at antiproliferative IC50 after 24 hrs by western blot analysis; type: cell-based
STO [26] = test: Inhibition of alpha-tubulin polymerization in human STO cells assessed as increase in ratio of soluble to polymerized tubulin fraction at antiproliferative IC50 after 24 hrs by western blot analysis; type: cell-based
[27] = Antitumor activity against human STO cells xenografted in nude mouse assessed as tumor growth inhibition at 5 mg/kg, ip administered once per seven days for 4 weeks starting from day 10 post cell inoculum; type: functional; settings: read-out: TGI; how it was run: as §3
MP8 [28] = test: Cell cycle arrest in human MP8 cells assessed as reduction G1 phase at antiproliferative IC50 after 48 to 72 hrs by propidium iodide staining based flow cytometry; type: functional; how it was run: as §1
MP8 [29] = test: Cell cycle arrest in human MP8 cells assessed as reduction G1 phase at antiproliferative IC80 after 48 to 72 hrs by propidium iodide staining based flow cytometry; type: functional; how it was run: as §1
STO [30] = test: Cell cycle arrest in human STO cells assessed as reduction G1 phase at antiproliferative IC80 after 48 to 72 hrs by propidium iodide staining based flow cytometry; type: functional; how it was run: as §1
STO [31] = test: Cell cycle arrest in human STO cells assessed as reduction G1 phase at antiproliferative IC50 after 48 to 72 hrs by propidium iodide staining based flow cytometry; type: functional; how it was run: as §1

| Compound | Activity [3] | Activity [6] | IC50 [15] | IC50 [16] | IC50 [17] | IC50 [18] | IC50 [19] | IC50 [20] | IC50 at 72 h [21] | IC50 [22] | IC50 at 72 h [23] | IC50 [24] | other results |
| --- | --- | --- | --- | --- | --- | --- | --- | --- | --- | --- | --- | --- | --- |
| CCC1=C[C@@H]2CN(C1)Cc1c([nH]c3ccccc13)[C@@](C(=O)OC)(c1cc3c(cc1OC)N(C)[C@H]1[C@@](O)(C(=O)OC)[C@H](OC(C)=O)[C@]4(CC)C=CCN5CC[C@]31[C@@H]54)C2 [VINORELBINE] | 35 - 70% | 35 - 70% | – | – | – | – | – | – | – | – | – | – | inhibition (MP8 [1]): Active; Activity (STO [2]): Active; Activity (MP8 [4]): Active; inhibition (STO [5]): Active |
| COc1cc([C@H]2CN=C(c3ccc4c(ccn4C)c3)O2)cc(OC)c1OC | – | – | – | – | – | – | – | – | – | – | – | – | bioavailability [7]: 6.5 to 18.6%; bioavailability [8]: 6.5 to 18.6%; Ki [9]: 0.65 µM; Time [10]: 28 days; Activity [11]: 206%; bioavailability [12]: 6.5 to 18.6%; MTD [13]: 100 mg/kg/day; bioavailability [14]: 6.5 to 18.6% |
| COc1ccc(OC)c(Cn2cc3c(c2)-c2oncc2CC3)c1 | – | – | > 100 µM | 23.7 µM | 15.2 µM | 16.8 µM | > 100 µM | 19.6 µM | > 100 µM | 19.2 µM | > 100 µM | 19.5 µM | – |
| CC(=O)O[C@H]1C(=O)[C@@]2(C)[C@H]([C@H](OC(=O)c3ccccc3)[C@]3(O)C[C@H](OC(=O)[C@H](O)[C@@H](NC(=O)c4ccccc4)c4ccccc4)C(C)=C1C3(C)C)[C@]1(OC(C)=O)CO[C@@H]1C[C@@H]2O [PACLITAXEL] | 35 - 70% | 35 - 70% | – | – | – | – | – | – | – | – | – | – | Activity (STO [2]): Active; Activity (MP8 [4]): Active |
| COc1ccccc1Cn1cc2c(c1)-c1oncc1CC2 | – | – | 0.79 µM | 18.6 µM | 19.4 µM | 20.5 µM | 1.52 µM | 14.4 µM | > 100 µM | 16.2 µM | > 100 µM | 17.5 µM | – |
| COc1cc(Cn2cc3c(c2)-c2oncc2CC3)cc(OC)c1 | 35 - 70% | 35 - 70% | 0.06 µM | 0.27 µM | 0.33 µM | 0.31 µM | 0.07 µM | 0.32 µM | > 100 µM | 0.23 µM | > 100 µM | 0.31 µM | Activity (Mus musculus): Non-Toxic; inhibition (MP8 [25]): Active; inhibition (STO [26]): Active; inhibition in vivo at 5 mg/kg [27]: 51%; Activity (MP8 [28]): Active; Activity (MP8 [29]): Active; Activity (STO [30]): Active; Activity (STO [31]): Active |
| COc1ccc(Cn2cc3c(c2)-c2oncc2CC3)cc1OC | – | – | 0.64 µM | 0.79 µM | 1.03 µM | 0.96 µM | 0.51 µM | 0.88 µM | > 100 µM | 0.85 µM | > 100 µM | 0.87 µM | – |
| COc1cc(Cn2cc3c(c2)-c2oncc2CC3)cc(OC)c1OC | – | – | 0.62 µM | 0.87 µM | 0.92 µM | 0.89 µM | 0.73 µM | 0.75 µM | > 100 µM | 0.63 µM | > 100 µM | 0.99 µM | – |
| c1ccc(Cn2cc3c(c2)-c2oncc2CC3)cc1 | – | – | 0.79 µM | 13.5 µM | 11.3 µM | 6.88 µM | 0.69 µM | 19.6 µM | > 100 µM | 5.14 µM | > 100 µM | 15.2 µM | – |
| COc1cccc(Cn2cc3c(c2)-c2oncc2CC3)c1 | – | – | 0.46 µM | 0.96 µM | 1.17 µM | 1.02 µM | 0.51 µM | 0.85 µM | > 100 µM | 0.96 µM | > 100 µM | 1.37 µM | – |
